In ChEMBL document CHEMBL1123290, “Synthesis, antimalarial activity, and quantitative structure-activity relationships of tebuquine and a series of related 5-[(7-chloro-4-quinolinyl)amino]-3-[(alkylamino)methyl] [1,1'-biphenyl]-2-ols and N omega-oxides” (1986):

Experiments:
Type in all cases: functional
Plasmodium berghei [1] = assay: Change in mean survival time for control (average 6.2 days) versus treated mice (Mus musculus) 72 hrs after 10 mg/kg subcutaneous dose
Plasmodium berghei [2] = assay: Change in mean survival time for control (average 6.2 days) versus treated mice (Mus musculus) 72 hrs after 20 mg/kg subcutaneous dose
Plasmodium berghei [3] = assay: Difference in mean survival time in mice (Mus musculus) (control = 6.2 days) after single 40mg/kg subcutaneous dose 72hr post infection
Plasmodium berghei [4] = assay: Antimalarial activity as 60-day survivors in Plasmodium berghei infected mice (Mus musculus) after single 160mg/kg subcutaneous dose 72 hr post infection
How it was run: (§1)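 Mice were infected with a normal drug-sensitive Plasmodium berghei strain. At 72 h postinfection each received one subcutaneous dose of compound dissolved or suspended in peanut oil, in five-mouse groups per dose. The read-out was the number of mice alive at 60 days postinfection, which were scored as cured.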

Plasmodium berghei [5] = assay: Antimalarial activity as 60-day survivors in infected mice (Mus musculus) after single 320mg/kg subcutaneous dose 72 hr post infection; how it was run: as §1
Mus musculus [6] = assay: Antimalarial activity, administered as a single subcutaneous dose of 640 mg/kg, 72 hrs post infection measured as number of mice (Mus musculus) surviving at 60 days post infection; how it was run: as §1
Mus musculus [7] = assay: Antimalarial activity, administered as a single subcutaneous dose of 80 mg/kg, 72 hrs post infection measured as number of mice (Mus musculus) surviving at 60 days post infection; how it was run: as §1
Plasmodium berghei [8] = assay: Antimalarial activity in primary screen
Plasmodium berghei [9] = assay: Change in mean survival time for control (average 6.2 days) versus treated mice (Mus musculus) 72 hrs after 5 mg/kg subcutaneous dose
Plasmodium berghei [10] = assay: Change in mean survival time for control (average of 6.2 days) versus treated mice (Mus musculus) 72 hrs after 80 mg/kg subcutaneous dose
Plasmodium berghei [11] = assay: Change in mean survival time for control (average 6.2 days) versus treated mice (Mus musculus) 72 hrs after […] subcutaneous dose
Plasmodium berghei [12] = assay: Change in mean survival time for control (average 6.2 days) versus treated mice (Mus musculus) 72 hrs after 160 mg/kg subcutaneous dose
Plasmodium berghei [13] = assay: Change in mean survival time for control (average 6.2 days) versus treated mice (Mus musculus) 72 hrs after […] subcutaneous dose
Mus musculus [14] = assay: Antimalarial activity, administered as a single subcutaneous dose of 40 mg/kg, 72 hrs post infection measured as number of mice (Mus musculus) surviving at 60 days post infection; how it was run: as §1
Plasmodium berghei [15] = assay: Change in mean survival time for control (average 6.2 days) versus treated mice (Mus musculus) 72 hrs after 640 mg/kg subcutaneous dose
Plasmodium berghei [16] = assay: Change in mean survival time for control (average 6.2 days) versus treated mice (Mus musculus) 72 hrs after 320 mg/kg subcutaneous dose

Compound | Delta MST (Plasmodium berghei [1]) | Delta MST (Plasmodium berghei [2]) | Delta MST (Plasmodium berghei [3]) | No. of mice cured (Plasmodium berghei [4]) | No. of mice cured (Plasmodium berghei [5]) | No. of mice cured (Mus musculus [6]) | No. of mice cured (Mus musculus [7]) | ED30 (Plasmodium berghei [8]) | Delta MST (Plasmodium berghei [9]) | Delta MST (Plasmodium berghei [10]) | Delta MST (Plasmodium berghei [11]) | Delta MST (Plasmodium berghei [12]) | Delta MST (Plasmodium berghei [13]) | No. of mice cured (Mus musculus [14]) | Delta MST (Plasmodium berghei [15]) | Delta MST (Plasmodium berghei [16])
CCN(CC)Cc1cc(Nc2ccnc3cc(Cl)ccc23)ccc1O.Cl | 5.7 days | 8.3 days | 11.9 days | 5 | 5 | 5 | 2 |  |  |  |  |  |  |  |  | 
CCN(CC)Cc1cc(Nc2ccnc3cc(Cl)ccc23)cc(-c2ccccc2F)c1O | 12.8 days | 16.4 days | 18.4 days | 2 | 5 | 5 |  | 26.8 mg/kg | 4.4 days | 26.2 days | 0 days | 33.1 days | 0.4 days | 1 |  | 
CCN(CC)Cc1cc(Nc2ccnc3cc(Cl)ccc23)cc(-c2ccc(Cl)c(Cl)c2)c1O | 0.9 days | 15.7 days | 23.7 days | 4 | 5 | 3 | 4 | 22.7 mg/kg | 0.1 days | 33.4 days | -0.1 days | 21.4 days | -0.3 days | 3 | 10.9 days | 
CCN(CC)Cc1cc(Nc2ccnc3cc(Cl)ccc23)cc(-c2ccc(F)cc2)c1O |  |  | 13.4 days |  |  |  |  | 8.8 mg/kg |  |  |  | 12.8 days |  | 2 | 14.8 days | 
CCN(CC)Cc1cc(Nc2ccnc3cc(Cl)ccc23)cc(-c2ccccc2OC)c1O | 2.6 days | 6.2 days | 9.4 days | 2 | 2 | 5 | 2 | 74 mg/kg | 0.4 days | 14.9 days | -0.2 days | 18.9 days | 0.2 days |  |  | 37.9 days
CCCCN(CCCC)Cc1cc(Nc2ccnc3cc(Cl)ccc23)cc(-c2ccc(Cl)cc2)c1O | 2 days | 4.6 days | 8.2 days |  |  | 3 |  |  | 0.2 days | 12.6 days | 0.4 days | 17 days | 0.2 days |  | 34.4 days | 24 days
CCN(CC)Cc1cc(Nc2ccnc3cc(Cl)ccc23)cc(-c2ccc(O)cc2)c1O |  | -0.2 days | 0.8 days |  | 2 | 1 |  | 320 mg/kg |  | 4.8 days |  | 6.8 days |  |  | 4.1 days | 3.8 days
Oc1c(CN2CCCC2)cc(Nc2ccnc3cc(Cl)ccc23)cc1-c1ccc(Cl)c(Cl)c1 | 0.1 days | 8.3 days | 18.5 days | 4 | 3 | 3 | 1 |  |  | 30.2 days | -0.1 days |  | -0.1 days |  | 33.9 days | 25.9 days
CCN(CC)Cc1cc(Nc2ccnc3cc(Cl)ccc23)cc(-c2cc(OC)ccc2OC)c1O |  | 0 days | 3.8 days |  |  |  |  | 9680 mg/kg |  | 3.6 days |  | 4 days |  |  | 8.6 days | 8.8 days
CC(C)(C)NCc1cc(C(C)(C)C)cc(-c2ccc(Cl)cc2)c1O |  | 5.1 days | 12.9 days | 5 | 5 | 5 |  |  |  | 15.7 days |  |  |  |  |  | 
CCN(CC)Cc1cc(Nc2ccnc3cc(Cl)ccc23)cc(-c2ccc(C)cc2)c1O | 1.6 days | 3.3 days | 4.5 days |  |  |  |  | 1530 mg/kg | 0.4 days | 6.5 days | 0.4 days | 9.7 days | 0.4 days |  | 20.5 days | 14.5 days
CCN(CC)Cc1cc(Nc2ccnc3cc(Cl)ccc23)cc(-c2ccc(OC)cc2)c1O | 2.9 days | 4.3 days | 7.3 days | 2 | 3 | 5 | 1 | 112 mg/kg | 1.3 days | 12.4 days | 0.5 days | 16.1 days | 0.1 days |  |  | 28.9 days
CCN(CC)Cc1cc(Nc2ccnc3cc(Cl)ccc23)cc(-c2ccccn2)c1O |  | 2.6 days | 3.8 days |  | 3 | 3 |  | 160 mg/kg |  | 7.8 days |  | 11.2 days |  |  | 25.3 days | 15.8 days
Oc1c(CNC23CC4CC(CC(C4)C2)C3)cc(Nc2ccnc3cc(Cl)ccc23)cc1-c1ccc(Cl)cc1 | 0.1 days | 7.5 days | 18.5 days | 4 | 5 | 2 | 4 |  | -0.3 days | 23 days | -0.5 days | 39 days | -0.3 days |  | 19 days | 
CCN(CC)Cc1cc(Nc2cc[n+]([O-])c3cc(Cl)ccc23)ccc1O |  |  |  | 3 | 5 | 3 |  |  |  |  |  |  |  |  |  | 
CCN(CC)Cc1cc(Nc2ccnc3cc(Cl)ccc23)cc(-c2ccc(OC)c(OC)c2)c1O |  | 1.2 days | 3.8 days |  |  | 1 |  | 927 mg/kg |  | 5.4 days |  | 8.6 days |  |  | 13.1 | 12 days
CCN(CC)Cc1cc(Nc2ccnc3cc(Cl)ccc23)cc(CN(CC)CC)c1O [CYLCLOQUINE] | 11.5 days | 15.1 days | 19.1 days | 4 | 5 | 5 | 2 |  |  |  |  |  |  |  |  | 
